Data taken from ChEMBL document CHEMBL1159062, “Towards the synthesis of bisubstrate inhibitors of protein farnesyltransferase: Synthesis and biological evaluation of new farnesylpyrophosphate analogues” (Bioorg Med Chem, 2010).
Blank lines part the entries; values can stand above or below the compound they belong to. Active and inactive are the calls of the source. The calls are words filed in the database; no cut-off is given here.

How the values were obtained:
[1] = Inhibition of yeast recombinant FTase by fluorescent-based assay; design: species or system Saccharomyces cerevisiae
[2] = target: T1, Protein farnesyltransferase (Homo sapiens, UniProt P49354+P49356); assay: Inhibition of human recombinant FTase by fluorescent-based assay; assay type: protein-complex assay
[3] = target: T1, Protein farnesyltransferase; assay: Binding affinity to FPP site of human recombinant FTase by competitive Michaelis-Menten analysis; assay type: protein-complex assay
How it was run: (§1)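 Partially purified recombinant human FTase, fluorescent farnesylation of dansyl-GCVLS. Buffer: 5.8 mM DTT, 6 mM MgCl2, 12 µM ZnCl2, 0.18% octyl-glucopyranoside, 53 mM Tris/HCl pH 7.5. Kinetics: FPP varied with Dns-GCVLS fixed at 2.5 µM, or peptide varied with FPP fixed at 10 µM.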

[4] = target: T1, Protein farnesyltransferase; assay: Binding affinity to Dns-GCVLS peptide site of human recombinant FTase by competitive Michaelis-Menten analysis; assay type: protein-complex assay; how it was run: as §1
[5] = test system: Trypanosoma brucei brucei; assay: Antitrypanosomal activity against Trypanosoma brucei brucei 93 blood stream form at 10 uM after 72 hrs by alamar blue assay; assay type: functional; conditions: for inhibition at 10 µM: Trypanosoma brucei, 93, 72 h
How it was run: (§2)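 Strain 93 bloodstream forms cultured in HMI9 + 10% FCS, 37 °C, 5% CO2. Log-phase cells harvested at 3000g and seeded at 3 × 10^4 cells/mL. Inhibitors 0–100 µM, final DMSO 1%, 72 h. AlamarBlue (resazurin) added, read 4 h later at ex 530/em 590 nm. Inhibition relative to drug-free cells; triplicates, experiment repeated twice.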

Plasmodium falciparum = assay: Antiplasmodial activity against Plasmodium falciparum FcB1/Columbia assessed as [3H]hypoxanthine incorporation after 24 hrs by liquid scintillation spectrophotometer; assay type: functional, organism-based
How it was run: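 FcB1/Colombia (chloroquine-resistant) grown on human erythrocytes in RPMI 1640 + 8% heat-inactivated human serum, 37 °C, 3% CO2/6% O2/91% N2. Twofold serial dilutions from 10 mM DMSO stocks; asynchronous cultures at 1% parasitemia, 1% final hematocrit, 24 h, then 0.5 µCi [3H]-hypoxanthine for 24 h more. Freeze-thaw, filter harvest, scintillation counting versus same-plate control. IC50 from concentration–response curve; mean ± SD of several independent experiments.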

[6] = test system: Trypanosoma brucei brucei; assay: Antitrypanosomal activity against Trypanosoma brucei brucei 93 blood stream form at 1 uM after 72 hrs by alamar blue assay; assay type: functional; how it was run: as §2
KB [7] = assay: Cytotoxicity against human KB cells at 10 uM after 72 hrs by MTS assay; assay type: functional
How it was run: (§3)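 KB cells seeded at 2000/well and exposed 72 h to compound in medium with 1% final DMSO; docetaxel as positive control. Viability by MTS, OD 490 nm. Cytotoxicity index = OD treated/OD control × 100, from triplicates across three experiments.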

[8] = test system: Trypanosoma brucei brucei; assay: Antitrypanosomal activity against Trypanosoma brucei brucei WT2913 procyclic form at 10 uM after 72 hrs by alamar blue assay; assay type: functional; conditions: for inhibition at 10 µM: WT2913, 72 h
How it was run: (§4)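 Strain WT 2913 procyclic forms kept in semi-defined medium 79 + 10% heat-inactivated FCS at 27 °C. Log-phase cells spun at 3000g and seeded at 1 × 10^6 cells/mL. Exposed 72 h to 0–100 µM inhibitor in 1% final DMSO. Resazurin (AlamarBlue) fluorescence read after a further 4 h, ex 530/em 590 nm. Growth inhibition versus untreated; triplicates, done twice.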

[9] = target: T1, Protein farnesyltransferase; assay: Binding affinity to CaaX site of human recombinant FTase by non-competitive Michaelis-Menten analysis for enzyme-inhibitor complex; assay type: protein-complex assay; how it was run: as §1
[10] = target: T1, Protein farnesyltransferase; assay: Binding affinity to CaaX site of human recombinant FTase by non-competitive Michaelis-Menten analysis for enzyme-substrate-inhibitor complex; assay type: protein-complex assay; how it was run: as §1
[11] = test system: Trypanosoma brucei brucei; assay: Antitrypanosomal activity against Trypanosoma brucei brucei WT2913 procyclic form at 1 uM after 72 hrs by alamar blue assay; assay type: functional, organism-based; how it was run: as §4
KB [12] = assay: Cytotoxicity against human KB cells at 1 uM after 72 hrs by MTS assay; assay type: functional, cell-based; how it was run: as §3

SMILES: CC(C)=CCC/C(C)=C/CC/C(C)=C/C=C/C(N)=O
- IC50 [1]: Not Active
- IC50 [2]: Not Active

SMILES: CC(C)=CCC/C(C)=C/CC/C(C)=C/CCCC(=O)O
- IC50 ([1]; read-out: IC50): 42 µM
- IC50 ([2]; read-out: IC50): 170 µM

SMILES: CCOC(=O)C(C/C=C(\C)CC/C=C(\C)CCC=C(C)C)(CCCc1nccn1C)C(=O)OCC
- inhibition at 10 µM [5]: 89%
- IC50 (Plasmodium falciparum): 4 µM
- Activity [6]: 24%

SMILES: CC(C)=CCC/C(C)=C/CC/C(C)=C/COC(=O)CC(=O)O
- IC50 ([1]; read-out: IC50): 80 µM
- IC50 ([2]; read-out: IC50): 160 µM

SMILES: CCOC(=O)C(C/C=C(\C)CC/C=C(\C)CCC=C(C)C)(CCCc1ncc(CN[C@H](C(=O)N[C@@H](Cc2ccccc2)C(=O)N[C@@H](CCSC)C(=O)OC)C(C)C)n1C)C(=O)OCC
- inhibition at 10 µM (KB [7]): 44%
- inhibition at 10 µM [8]: 54%
- IC50 (Plasmodium falciparum): 1 µM
- Activity [11]: inactive
- Activity (KB [12]): inactive
- IC50 [2]: Not Active

SMILES: CC(C)=CCC/C(C)=C/CC/C(C)=C/C=C(C(=O)O)C(=O)O
- IC50 [2]: Not Active

SMILES: CC(C)=CCC/C(C)=C/CC/C(C)=C/COC(=O)CCC(=O)O
- IC50 ([1]; read-out: IC50): 100 µM
- IC50 ([2]; read-out: IC50): 130 µM

SMILES: CC(C)=CCC/C(C)=C/CC/C(C)=C/C/C=C/C(=O)O
- IC50 ([1]; read-out: IC50): 40 µM
- IC50 ([2]; read-out: IC50): 130 µM

SMILES: CC(C)=CCC/C(C)=C/CC/C(C)=C/CCC(N)=O
- IC50 [1]: Not Active
- IC50 ([2]; read-out: IC50): > 200 µM

SMILES: CC(C)=CCC/C(C)=C/CC/C(C)=C/CC(=O)CCCC(=O)O
- IC50 ([1]; read-out: IC50): 35 µM
- IC50 ([2]; read-out: IC50): 60 µM

SMILES: CCOC(=O)C(C/C=C/c1ncc(CN[C@H](C(=O)N[C@@H](Cc2ccccc2)C(=O)N[C@@H](CCSC)C(=O)OC)C(C)C)n1C)(C/C=C(\C)CC/C=C(\C)CCC=C(C)C)C(=O)OCC
- inhibition at 10 µM (KB [7]): 60%
- inhibition at 10 µM [8]: 28%
- inhibition at 10 µM [5]: 92%
- IC50 (Plasmodium falciparum): 1.1 µM
- Activity [11]: inactive
- Activity (KB [12]): inactive
- Activity [6]: 64%
- IC50 [2]: Not Active

SMILES: CC(C)=CCC/C(C)=C/CC/C(C)=C/CCC(=O)NS(=O)(=O)c1ccccc1
- IC50 ([1]; read-out: IC50): > 200 µM
- IC50 ([2]; read-out: IC50): > 200 µM

SMILES: CC(C)=CCC/C(C)=C/CC/C(C)=C/CCC(=O)CCCC(=O)O
- IC50 ([1]; read-out: IC50): 15 µM
- IC50 ([2]; read-out: IC50): 60 µM

SMILES: CSCC[C@H](NC(=O)[C@H](Cc1ccccc1)NC(=O)[C@@H](NCc1cnc(CCCC(CC(=O)O)C(=O)O)n1C)C(C)C)C(=O)O (stereo partly specified)
- IC50 ([2]; read-out: IC50): 60 µM

SMILES: CC(C)=CCC/C(C)=C/CC/C(C)=C/CCC(=O)CCC(=O)O
- IC50 ([1]; read-out: IC50): 80 µM
- IC50 ([2]; read-out: IC50): > 200 µM

SMILES: CC(C)=CCC/C(C)=C/CC/C(C)=C/CCC(=O)NO
- IC50 [1]: Not Active

SMILES: CC(C)=CCC/C(C)=C/CC/C(C)=C/CCC(=O)NS(=O)(=O)O
- IC50 ([1]; read-out: IC50): > 200 µM
- IC50 ([2]; read-out: IC50): 85 µM

Continued by falling IC50 ([2]; read-out: IC50), values first:

- IC50 ([1]; read-out: IC50): 200 µM
- IC50 ([2]; read-out: IC50): 60 µM
SMILES: CC(C)=CCC/C(C)=C/CC/C(C)=C/CCC(=O)NC(C(=O)O)C(=O)O

- IC50 ([2]; read-out: IC50): 21 µM
SMILES: CC(C)=CCC/C(C)=C/CC/C(C)=C/CC(CCCc1nccn1C)(C(=O)O)C(=O)O

- IC50 ([2]; read-out: IC50): 12 µM
SMILES: CC(C)=CCC/C(C)=C/CC/C(C)=C/C(c1nccn1C)C(CC(=O)O)C(=O)O (stereo unspecified)

- IC50 ([2]; read-out: IC50): 10 µM
SMILES: CC(C)=CCC/C(C)=C/CC/C(C)=C/C=C/C(=O)NC(C(=O)O)C(=O)O

- Ki [3]: 260 nM
- Activity [4]: inactive
- IC50 ([1]; read-out: IC50): 4 µM
- IC50 ([2]; read-out: IC50): 0.9 µM
SMILES: CC(C)=CCC/C(C)=C/CC/C(C)=C/CC(C(=O)O)C(=O)O

- IC50 ([1]; read-out: IC50): 5 µM
- IC50 ([2]; read-out: IC50): 0.88 µM
SMILES: CC(C)=CCC/C(C)=C/CC/C(C)=C/COC(C(=O)O)C(=O)O

- Ki [3]: 500 nM
- Ki [9]: 17 µM
- IC50 (Plasmodium falciparum): 17.2 µM
- IC50 ([2]; read-out: IC50): 0.64 µM
- Ki [10]: 15 µM
SMILES: CCOC(=O)C(C/C=C/c1ncc(CN[C@H](C(=O)N[C@@H](Cc2ccccc2)C(=O)N[C@@H](CCSC)C(=O)O)C(C)C)n1C)(C/C=C(\C)CC/C=C(\C)CCC=C(C)C)C(=O)O (stereo partly specified)
- inhibition (KB [7]): inactive
- inhibition [8]: inactive
- inhibition [5]: inactive

- Ki [3]: 230 nM
- Ki [9]: 7.7 µM
- IC50 (Plasmodium falciparum): 31.4 µM
- IC50 ([2]; read-out: IC50): 0.24 µM
- Ki [10]: 5.6 µM
SMILES: CCOC(=O)C(C/C=C(\C)CC/C=C(\C)CCC=C(C)C)(CCCc1ncc(CN[C@H](C(=O)N[C@@H](Cc2ccccc2)C(=O)N[C@@H](CCSC)C(=O)O)C(C)C)n1C)C(=O)O (stereo partly specified)
- inhibition (KB [7]): inactive
- inhibition [8]: inactive
- inhibition [5]: inactive

- IC50 ([1]; read-out: IC50): 0.34 µM
- IC50 ([2]; read-out: IC50): 0.175 µM
SMILES: CCCCCCCCCCCCCC/C(C(=O)O)=C(\C)C(=O)O [CHAETOMELLIC ACID A]
